Laboratory results from ChEMBL document CHEMBL5303300, “EUbOPEN Chemogenomics Library - Multiplex” (2023).
Values joined by “and” are separate entries in the source; they are usually repeats but may differ in a detail not shown here. Identical values can stand only once.

Tested on: Fibroblast
Assay: Multiplex assay against human fibroblast
Type: toxicity, cell-based
Settings: number of replicates 2
Summary of the method: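 Live cells were stained at seeding with Hoechst33342, BioTracker Green Microtubule Cytoskeleton Dye, MitoTracker Red and Annexin V Alexa Fluor 680. Following compound addition, they were imaged on a CQ1 microscope at 37°C and 5% CO2 and gated by CellPathfinder machine learning into Hoechst high-intensity objects or normal cells, with normal cells split into healthy, pyknosed or fragmented nuclei and pyknosed cells into mitotic or apoptotic. Tubulin, mitochondrial-mass and membrane-permeability phenotypes are per cents of healthy-nucleus cells.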

[1] = 12 h, 1 µM, compound concentration 1 uM
[2] = 12 h, 10 µM, compound concentration 10 uM
[3] = 24 h, 1 µM, compound concentration 1 uM
[4] = 24 h, 10 µM, compound concentration 10 uM
[5] = 48 h, 1 µM, compound concentration 1 uM
[6] = 48 h, 10 µM, compound concentration 10 uM

Cc1onc(-c2ccccc2Cl)c1C(=O)N(C)c1ccc(Cl)cc1
Population Apoptotic (%) [1]: 35%
Population Fragmented Nuclei (%) [1]: 11% and 12%
Population Healthy Nuclei (%) [1]: 66% and 69%
Population Hoechst High Intensity Objects (%) [1]: 0%
Population Membrane Permeable-Phenotype (%) [1]: 6% and 8%
Population Mitochondria Different-Phenotype (%) [1]: 0%
Population Mitotic Cells (%) [1]: 64%
Population Normal (%) [1]: 100%
Population Pyknosed Nuclei (%) [1]: 22% and 18%
Population Tubulin-Different-Phenotype (%) [1]: 16% and 12%
Total Cell Count [1]: 167 and 197
Population Apoptotic (%) [2]: 36% and 47%
Population Fragmented Nuclei (%) [2]: 8%
Population Healthy Nuclei (%) [2]: 67% and 72%
Population Hoechst High Intensity Objects (%) [2]: 0%
Population Membrane Permeable-Phenotype (%) [2]: 8% and 11%
Population Mitochondria Different-Phenotype (%) [2]: 2%
Population Mitotic Cells (%) [2]: 63% and 52%
Population Normal (%) [2]: 100%
Population Pyknosed Nuclei (%) [2]: 24% and 18%
Population Tubulin-Different-Phenotype (%) [2]: 18% and 15%
Total Cell Count [2]: 185 and 192
Population Apoptotic (%) [3]: 44% and 31%
Population Fragmented Nuclei (%) [3]: 8% and 13%
Population Healthy Nuclei (%) [3]: 66% and 64%
Population Hoechst High Intensity Objects (%) [3]: 0%
Population Membrane Permeable-Phenotype (%) [3]: 7% and 6%
Population Mitochondria Different-Phenotype (%) [3]: 0%
Population Mitotic Cells (%) [3]: 55% and 68%
Population Normal (%) [3]: 100%
Population Pyknosed Nuclei (%) [3]: 24% and 22%
Population Tubulin-Different-Phenotype (%) [3]: 13% and 9%
Total Cell Count [3]: 157 and 204
Population Apoptotic (%) [4]: 56% and 57%
Population Fragmented Nuclei (%) [4]: 5% and 8%
Population Healthy Nuclei (%) [4]: 72% and 74%
Population Hoechst High Intensity Objects (%) [4]: 0%
Population Membrane Permeable-Phenotype (%) [4]: 5% and 8%
Population Mitochondria Different-Phenotype (%) [4]: 4% and 0%
Population Mitotic Cells (%) [4]: 43% and 42%
Population Normal (%) [4]: 100% and 99%
Population Pyknosed Nuclei (%) [4]: 22% and 17%
Population Tubulin-Different-Phenotype (%) [4]: 15% and 11%
Total Cell Count [4]: 166 and 203
Population Apoptotic (%) [5]: 42% and 56%
Population Fragmented Nuclei (%) [5]: 8% and 14%
Population Healthy Nuclei (%) [5]: 72% and 68%
Population Hoechst High Intensity Objects (%) [5]: 0%
Population Membrane Permeable-Phenotype (%) [5]: 2% and 3%
Population Mitochondria Different-Phenotype (%) [5]: 0%
Population Mitotic Cells (%) [5]: 57% and 43%
Population Normal (%) [5]: 100%
Population Pyknosed Nuclei (%) [5]: 18% and 17%
Population Tubulin-Different-Phenotype (%) [5]: 9% and 4%
Total Cell Count [5]: 148 and 214
Population Apoptotic (%) [6]: 65% and 54%
Population Healthy Nuclei (%) [6]: 77% and 74%
Population Hoechst High Intensity Objects (%) [6]: 0%
Population Membrane Permeable-Phenotype (%) [6]: 7% and 4%
Population Mitochondria Different-Phenotype (%) [6]: 1% and 0%
Population Mitotic Cells (%) [6]: 34% and 45%
Population Normal (%) [6]: 100%
Population Pyknosed Nuclei (%) [6]: 18% and 9%
Population Tubulin-Different-Phenotype (%) [6]: 11% and 8%
Total Cell Count [6]: 157 and 221

C[C@@H](OC[C@@]1(c2ccccc2)CC[C@]2(CCC(=O)N2)CN1)c1cc(C(F)(F)F)cc(C(F)(F)F)c1 [ROLAPITANT]
Population Apoptotic (%) [1]: 32% and 48%
Population Fragmented Nuclei (%) [1]: 7% and 12%
Population Healthy Nuclei (%) [1]: 76% and 62%
Population Hoechst High Intensity Objects (%) [1]: 0%
Population Membrane Permeable-Phenotype (%) [1]: 9% and 4%
Population Mitochondria Different-Phenotype (%) [1]: 4% and 2%
Population Mitotic Cells (%) [1]: 67% and 51%
Population Normal (%) [1]: 100% and 99%
Population Pyknosed Nuclei (%) [1]: 15% and 25%
Population Tubulin-Different-Phenotype (%) [1]: 26% and 13%
Total Cell Count [1]: 195 and 264
Population Apoptotic (%) [2]: 40% and 46%
Population Fragmented Nuclei (%) [2]: 17% and 10%
Population Healthy Nuclei (%) [2]: 67% and 71%
Population Hoechst High Intensity Objects (%) [2]: 0%
Population Membrane Permeable-Phenotype (%) [2]: 5% and 6%
Population Mitochondria Different-Phenotype (%) [2]: 7% and 3%
Population Mitotic Cells (%) [2]: 60% and 53%
Population Normal (%) [2]: 100%
Population Pyknosed Nuclei (%) [2]: 15% and 17%
Population Tubulin-Different-Phenotype (%) [2]: 45% and 26%
Total Cell Count [2]: 131 and 146
Population Apoptotic (%) [3]: 40% and 55%
Population Fragmented Nuclei (%) [3]: 15% and 13%
Population Healthy Nuclei (%) [3]: 74% and 66%
Population Hoechst High Intensity Objects (%) [3]: 0%
Population Membrane Permeable-Phenotype (%) [3]: 2% and 8%
Population Mitochondria Different-Phenotype (%) [3]: 1%
Population Mitotic Cells (%) [3]: 60% and 44%
Population Normal (%) [3]: 100%
Population Pyknosed Nuclei (%) [3]: 9% and 20%
Population Tubulin-Different-Phenotype (%) [3]: 19% and 18%
Total Cell Count [3]: 202 and 257
Population Apoptotic (%) [4]: 52% and 60%
Population Fragmented Nuclei (%) [4]: 23% and 16%
Population Healthy Nuclei (%) [4]: 62% and 66%
Population Hoechst High Intensity Objects (%) [4]: 0%
Population Membrane Permeable-Phenotype (%) [4]: 2% and 3%
Population Mitochondria Different-Phenotype (%) [4]: 14% and 5%
Population Mitotic Cells (%) [4]: 47% and 40%
Population Normal (%) [4]: 100%
Population Pyknosed Nuclei (%) [4]: 14% and 16%
Population Tubulin-Different-Phenotype (%) [4]: 59% and 28%
Total Cell Count [4]: 134 and 153
Population Apoptotic (%) [5]: 58% and 66%
Population Fragmented Nuclei (%) [5]: 13% and 11%
Population Healthy Nuclei (%) [5]: 78% and 74%
Population Hoechst High Intensity Objects (%) [5]: 0%
Population Membrane Permeable-Phenotype (%) [5]: 4% and 8%
Population Mitochondria Different-Phenotype (%) [5]: 1%
Population Mitotic Cells (%) [5]: 41% and 33%
Population Normal (%) [5]: 100%
Population Pyknosed Nuclei (%) [5]: 8% and 14%
Population Tubulin-Different-Phenotype (%) [5]: 14% and 11%
Total Cell Count [5]: 204 and 254
Population Apoptotic (%) [6]: 85% and 93%
Population Fragmented Nuclei (%) [6]: 32% and 23%
Population Healthy Nuclei (%) [6]: 58% and 67%
Population Hoechst High Intensity Objects (%) [6]: 0%
Population Membrane Permeable-Phenotype (%) [6]: 5% and 3%
Population Mitochondria Different-Phenotype (%) [6]: 3% and 6%
Population Mitotic Cells (%) [6]: 14% and 6%
Population Normal (%) [6]: 100%
Population Pyknosed Nuclei (%) [6]: 8% and 9%
Population Tubulin-Different-Phenotype (%) [6]: 44% and 20%
Total Cell Count [6]: 158 and 167
